The values below come from ChEMBL document CHEMBL1795341, “Efficient synthesis, structural characterization and anti-microbial activity of chiral aryl boronate esters of 1,2-O-isopropylidene-α-D-xylofuranose” (2011).

Structures are written as SMILES. ≈ marks a conversion by molar mass, not a printed value.

Common to all, as to format: functional
The subject of assay [1] is Candida albicans. Kind of assay: Antifungal activity against Candida albicans MTCC 227 at 100 ug after 48 hrs by agar well diffusion method. The conditions noted are these: MTCC 227, 48 h, read-out: DIZ. Put shortly: (§1)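 Agar well diffusion on potato dextrose agar; 0.5 ml week-old culture spread over solidified plates, 6 mm wells bored. Compounds dissolved in DMSO at different concentrations and added to wells, with controls. Incubated 27 °C for 48 h; inhibition zone diameter measured in mm; three to four replicates per treatment.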

Assay [2] has as its system Escherichia coli. Kind of assay: Antibacterial activity against Escherichia coli MTCC 443 by broth microdilution method. On the technique in general: Broth dilution looks for growth in wells or tubes with falling amounts of substance.
The test system of assay [3] is Klebsiella pneumoniae. Kind of assay: Antibacterial activity against Klebsiella pneumoniae MTCC 618 by broth microdilution method.
Assay [4] relates to Aspergillus niger. The assay can be described thus: Antifungal activity against Aspergillus niger MTCC 282 at 150 ug after 48 hrs by agar well diffusion method. The conditions noted are these: MTCC 282, 48 h, read-out: DIZ. Put shortly: as §1
A general note: A growth-free zone around the sample is the usual read-out of agar diffusion tests.

For assay [5], the system named is Aspergillus niger. The assay can be described thus: Antifungal activity against Aspergillus niger MTCC 282 at 100 ug after 48 hrs by agar well diffusion method. As to conditions: MTCC 282, 48 h, read-out: DIZ. Put shortly: as §1
Assay [6] concerns Diutina rugosa. Kind of assay: Antifungal activity against Candida rugosa NCIM 3462 at 100 ug after 48 hrs by agar well diffusion method. The conditions noted are these: NCIM 3462, 48 h, read-out: DIZ. Put shortly: as §1
Assay [7] relates to Saccharomyces cerevisiae. Kind of assay: Antifungal activity against Saccharomyces cerevisiae MTCC 36 at 100 ug after 48 hrs by agar well diffusion method. As to conditions: MTCC 36, 48 h, read-out: DIZ. A digest of the protocol: as §1
Assay [8] has as its system Diutina rugosa. Kind of assay: Antifungal activity against Candida rugosa NCIM 3462 at 150 ug after 48 hrs by agar well diffusion method. The conditions noted are these: NCIM 3462, 48 h, read-out: DIZ. A digest of the protocol: as §1
Assay [9] concerns Staphylococcus epidermidis. Kind of assay: Antibacterial activity against Staphylococcus epidermidis MTCC 2639 by broth microdilution method.
Assay [10] relates to Bacillus subtilis. Kind of assay: Antibacterial activity against Bacillus subtilis MTCC 441 by broth microdilution method.
Assay [11] deals with Staphylococcus aureus. The assay can be described thus: Antibacterial activity against Staphylococcus aureus MTCC 96 by broth microdilution method.
Assay [12] relates to Candida albicans. The assay can be described thus: Antifungal activity against Candida albicans MTCC 227 at 150 ug after 48 hrs by agar well diffusion method. As to conditions: MTCC 227, 48 h, read-out: DIZ. Put shortly:
as §1

For assay [13], the system named is Pseudomonas aeruginosa. The assay can be described thus: Antibacterial activity against Pseudomonas aeruginosa MTCC 741 by broth microdilution method.
Assay [14] concerns Saccharomyces cerevisiae. Kind of assay: Antifungal activity against Saccharomyces cerevisiae MTCC 36 at 150 ug after 48 hrs by agar well diffusion method. As to conditions: MTCC 36, 48 h, read-out: DIZ. Put shortly:
as §1

For `CC1(C)O[C@H]2O[C@@H]3COB(c4ccsc4)O[C@@H]3[C@H]2O1`, the zone of inhibition at 100 µg/disc is 0 mm in assay [1], 12 mm in assay [5], 14 mm in assay [6] and 10 mm in assay [7]. Further, the MIC – broadly, the lowest concentration found to suppress growth – came to 4.68 µg/mL (≈ 16.6 µM) in [2]; 75 µg/mL (≈ 266 µM) in [3]; 18.8 µg/mL (≈ 66.5 µM) in assay [9]; 75 µg/mL (≈ 266 µM) in assay [10]; 37.5 µg/mL (≈ 133 µM) in assay [11]; 18.8 µg/mL (≈ 66.5 µM) in assay [13]. The zone of inhibition at 150 µg/disc came to 16 mm in assay [4], 20 mm in [8], 7 mm in assay [12] and 14 mm in [14].
`CC1(C)O[C@H]2O[C@@H]3COB(c4ccccc4)O[C@@H]3[C@H]2O1`: the zone of inhibition at 100 µg/disc in assay [1] amounted to 0 mm; in [5] it was 8 mm; in [6] it was 0 mm; in assay [7], 0 mm. Moreover, the MIC in assay [2] turned out to be 18.8 µg/mL (≈ 67.9 µM); in assay [3], 75 µg/mL (≈ 272 µM); in assay [9], 18.8 µg/mL (≈ 67.9 µM); in [10], 37.5 µg/mL (≈ 136 µM); in assay [11] it was 75 µg/mL (≈ 272 µM); in [13], 37.5 µg/mL (≈ 136 µM). The zone of inhibition at 150 µg/disc is 12 mm in assay [4], 0 mm in [8], 6 mm in [12] and 0 mm in assay [14].
With `CC1(C)O[C@H]2O[C@@H]3COB(c4ccc(F)cc4)O[C@@H]3[C@H]2O1`, the zone of inhibition at 100 µg/disc in [1] worked out at 6 mm; in assay [5] it was 0 mm; in assay [6] it was 11 mm; in [7], 7 mm. The MIC came to 37.5 µg/mL (≈ 128 µM) in assay [2]; 37.5 µg/mL (≈ 128 µM) in [3]; 75 µg/mL (≈ 255 µM) in [9]; 75 µg/mL (≈ 255 µM) in [10]; 18.8 µg/mL (≈ 63.8 µM) in assay [11]; 75 µg/mL (≈ 255 µM) in assay [13]. Also, the zone of inhibition at 150 µg/disc came to 6 mm in [4], 14 mm in assay [8], 8 mm in assay [12] and 10 mm in assay [14].
`C=Cc1ccc(B2OC[C@H]3O[C@@H]4OC(C)(C)O[C@@H]4[C@H]3O2)cc1`: the zone of inhibition at 100 µg/disc in [1] stood at 6 mm; in assay [5], 9 mm; in [6], 0 mm; in [7] it was 6 mm. Also, the MIC was 150 µg/mL (≈ 496 µM) in assay [2]; 150 µg/mL (≈ 496 µM) in assay [3]; 75 µg/mL (≈ 248 µM) in [9]; 75 µg/mL (≈ 248 µM) in assay [10]; 75 µg/mL (≈ 248 µM) in assay [11]; 37.5 µg/mL (≈ 124 µM) in assay [13]. For the same molecule, the zone of inhibition at 150 µg/disc is 14 mm in [4], 0 mm in assay [8], 9 mm in assay [12] and 8 mm in [14].
For the molecule `COc1ccc(B2OC[C@H]3O[C@@H]4OC(C)(C)O[C@@H]4[C@H]3O2)cc1`, the zone of inhibition at 100 µg/disc stood at 0 mm in assay [1], 0 mm in [5], 7 mm in assay [6] and 0 mm in assay [7]. The MIC in assay [2] is 150 µg/mL (≈ 490 µM); in assay [3] it was 75 µg/mL (≈ 245 µM); in [9], 150 µg/mL (≈ 490 µM); in [10], 150 µg/mL (≈ 490 µM); in assay [11], 150 µg/mL (≈ 490 µM); in assay [13], 150 µg/mL (≈ 490 µM). Also, the zone of inhibition at 150 µg/disc in assay [4] is 0 mm; in assay [8], 10 mm; in assay [12], 0 mm; in assay [14] it was 0 mm.
For `Cc1ccc(B2OC[C@H]3O[C@@H]4OC(C)(C)O[C@@H]4[C@H]3O2)cc1`, the zone of inhibition at 100 µg/disc in assay [1], in [5], in assay [6] and in assay [7] was 0 mm throughout. The MIC in [2], in assay [3], in assay [9], in [10], in assay [11] and in assay [13] was 150 µg/mL (≈ 517 µM) throughout. The zone of inhibition at 150 µg/disc in assay [4] stood at 0 mm; in assay [8], 6 mm; in assay [12] it was 0 mm; in [14] it was 0 mm.
With `CC1(C)O[C@H]2O[C@@H]3COB(c4ccc(C=O)cc4)O[C@@H]3[C@H]2O1`, the zone of inhibition at 100 µg/disc is 12 mm in [1], 6 mm in assay [5], 13 mm in assay [6] and 14 mm in [7]. In addition, the MIC in assay [2] worked out at 4.68 µg/mL (≈ 15.4 µM); in assay [3], 4.68 µg/mL (≈ 15.4 µM); in assay [9], 18.8 µg/mL (≈ 61.7 µM); in assay [10] it was 18.8 µg/mL (≈ 61.7 µM); in [11], 9.38 µg/mL (≈ 30.8 µM); in assay [13] it was 37.5 µg/mL (≈ 123 µM). Moreover, the zone of inhibition at 150 µg/disc in assay [4] came to 8 mm; in assay [8], 17 mm; in assay [12], 14 mm; in assay [14], 19 mm.
For `CC1(C)O[C@H]2O[C@@H]3COB(c4cccc([N+](=O)[O-])c4)O[C@@H]3[C@H]2O1`, the zone of inhibition at 100 µg/disc in assay [1] came out at 13 mm; in assay [5] it was 14 mm; in assay [6], 16 mm; in assay [7], 11 mm. For the same molecule, the MIC in [2] is 9.38 µg/mL (≈ 29.2 µM); in [3] it was 4.68 µg/mL (≈ 14.6 µM); in assay [9], 9.38 µg/mL (≈ 29.2 µM); in assay [10], 2.34 µg/mL (≈ 7.29 µM); in assay [11] it was 4.68 µg/mL (≈ 14.6 µM); in assay [13], 18.8 µg/mL (≈ 58.4 µM). The zone of inhibition at 150 µg/disc was found to be 18 mm in assay [4], 20 mm in assay [8], 18 mm in assay [12] and 16 mm in assay [14].
Regarding `CC1(C)O[C@H]2O[C@@H]3COB(c4cccs4)O[C@@H]3[C@H]2O1`, the zone of inhibition at 100 µg/disc turned out to be 0 mm in assay [1], 9 mm in assay [5], 9 mm in assay [6] and 12 mm in assay [7]. Further, the MIC in [2] was 150 µg/mL (≈ 532 µM); in assay [3] it was 150 µg/mL (≈ 532 µM); in assay [9] it was 37.5 µg/mL (≈ 133 µM); in assay [10], 75 µg/mL (≈ 266 µM); in [11] it was 150 µg/mL (≈ 532 µM); in assay [13] it was 75 µg/mL (≈ 266 µM). In addition, the zone of inhibition at 150 µg/disc in [4] stood at 11 mm; in assay [8], 13 mm; in assay [12], 6 mm; in assay [14], 17 mm.
With `CC1(C)O[C@H]2O[C@@H]3COB(c4ccc5ccccc5c4)O[C@@H]3[C@H]2O1`, the zone of inhibition at 100 µg/disc in [1] is 6 mm; in [5], 0 mm; in assay [6] it was 13 mm; in assay [7], 7 mm. Besides, the minimal inhibitory concentration (MIC) was 150 µg/mL (≈ 460 µM) in assay [2]; 150 µg/mL (≈ 460 µM) in assay [3]; 75 µg/mL (≈ 230 µM) in assay [9]; 150 µg/mL (≈ 460 µM) in [10]; 150 µg/mL (≈ 460 µM) in assay [11]; 150 µg/mL (≈ 460 µM) in assay [13]. The zone of inhibition at 150 µg/disc amounted to 4 mm in [4], 16 mm in assay [8], 9 mm in assay [12] and 11 mm in [14].
For `C[C@@H]1[C@H](O)[C@@H](C)/C=C/C=C/C=C/C=C/C=C/C=C/C=C/[C@H](O[C@@H]2O[C@H](C)[C@@H](O)[C@H](N)[C@@H]2O)C[C@@H]2O[C@](O)(C[C@@H](O)C[C@@H](O)[C@H](O)CC[C@@H](O)C[C@@H](O)CC(=O)O[C@H]1C)C[C@H](O)[C@H]2C(=O)O` [AMPHOTERICIN B], the zone of inhibition at 100 µg/disc in [1] came out at 23.5 mm; in assay [5], 25 mm; in [6], 21 mm; in [7], 22 mm.
As to `CC1(C)S[C@@H]2[C@H](NC(=O)Cc3ccccc3)C(=O)N2[C@H]1C(=O)O` [PENICILLIN G], the MIC in assay [2] came out at 12.5 µg/mL (≈ 37.4 µM); in assay [3], 6.25 µg/mL (≈ 18.7 µM); in assay [9] it was 3.12 µg/mL (≈ 9.35 µM); in assay [10] it was 1.56 µg/mL (≈ 4.67 µM); in assay [11], 1.56 µg/mL (≈ 4.67 µM); in assay [13], 12.5 µg/mL (≈ 37.4 µM).
As for `CN[C@@H]1[C@H](O[C@H]2[C@H](O[C@H]3[C@H](O)[C@@H](O)[C@H](N=C(N)N)[C@@H](O)[C@@H]3N=C(N)N)O[C@@H](C)[C@]2(O)C=O)O[C@@H](CO)[C@H](O)[C@H]1O` [STREPTOMYCIN], the MIC in assay [2] was 6.25 µg/mL (≈ 10.7 µM); in assay [3], 3.12 µg/mL (≈ 5.37 µM); in [9], 3.12 µg/mL (≈ 5.37 µM); in [10], 6.25 µg/mL (≈ 10.7 µM); in assay [11], 6.25 µg/mL (≈ 10.7 µM); in assay [13], 1.56 µg/mL (≈ 2.69 µM).
